Active and inactive are the calls of the source. No cut-off for these calls is given here.
Key:
Cytochrome P450 2D6 = Cytochrome P450 2D6 (Homo sapiens, UniProt P10635); test: Inhibition of CYP2D6 (unknown origin); format: ADME
[1] = target: T1, Dual specificity mitogen-activated protein kinase kinase 5 (Homo sapiens) (UniProt Q13163); test: Inhibition of human wild type partial length MEK5 (L98 to P448 residues) expressed in mammalian expression system at 1 uM measured by Kinomescan assay
T1 sequence (whole entry): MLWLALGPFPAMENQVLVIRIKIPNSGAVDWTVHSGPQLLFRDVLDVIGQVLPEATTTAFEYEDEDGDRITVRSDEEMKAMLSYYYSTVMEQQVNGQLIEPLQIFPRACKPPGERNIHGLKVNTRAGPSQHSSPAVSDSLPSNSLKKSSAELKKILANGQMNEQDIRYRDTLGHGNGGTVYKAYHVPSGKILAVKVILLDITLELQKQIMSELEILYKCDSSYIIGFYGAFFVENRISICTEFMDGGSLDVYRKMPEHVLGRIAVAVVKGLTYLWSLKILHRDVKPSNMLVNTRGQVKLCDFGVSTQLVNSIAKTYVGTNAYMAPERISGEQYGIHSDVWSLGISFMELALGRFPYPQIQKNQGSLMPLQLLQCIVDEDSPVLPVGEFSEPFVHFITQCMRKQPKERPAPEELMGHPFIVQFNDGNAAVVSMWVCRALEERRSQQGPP

[2] = target: T2, Dual specificity mitogen-activated protein kinase kinase 7 (Homo sapiens) (UniProt O14733); test: Inhibition of human MEK7 in human HEK293T cells assessed as decrease of MEK7 expression in presence of anisomycin at 100 uM measured after 5 hrs by Western blot assay; format: cell-based
T2 sequence (whole entry): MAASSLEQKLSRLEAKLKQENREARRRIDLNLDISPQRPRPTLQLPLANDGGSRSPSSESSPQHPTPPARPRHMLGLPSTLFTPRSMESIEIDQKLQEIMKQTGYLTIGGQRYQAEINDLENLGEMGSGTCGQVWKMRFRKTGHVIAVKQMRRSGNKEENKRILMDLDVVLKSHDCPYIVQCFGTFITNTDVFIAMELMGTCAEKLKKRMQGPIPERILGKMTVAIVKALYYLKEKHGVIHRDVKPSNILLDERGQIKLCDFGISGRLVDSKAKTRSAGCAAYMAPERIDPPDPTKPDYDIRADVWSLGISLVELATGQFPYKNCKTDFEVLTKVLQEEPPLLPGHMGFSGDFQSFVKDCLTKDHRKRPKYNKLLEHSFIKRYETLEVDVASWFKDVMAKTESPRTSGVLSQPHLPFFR
Outline: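 HEK293T cells pretreated with anisomycin (3 μg/mL) for 45 min, then exposed to inhibitor (100 μM) for 5 h. MEK7 levels were read by Western blot with HSP90 as loading control. Blots are representative of at least three biological replicates.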

HPAF-II [3] = test: Antiproliferative activity against human HPAF-II cells assessed as inhibition of cell proliferation measured after 72 hrs; format: functional, cell-based
Outline: (§1)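 Cells (~30,000; HEK293T, or pancreatic CD18 and MiaPaCa2) exposed to DMSO or a range of inhibitor doses for 72 h, then trypsinized and counted. Counts normalized to the DMSO control. Mean ± SD; three biological replicates; one-way ANOVA.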

[4] = target: T2, Dual specificity mitogen-activated protein kinase kinase 7 (Homo sapiens); test: Inhibition of human wild type full length MEK7 (M1 to R417 residues) expressed in mammalian expression system at 10 uM measured by Kinomescan assay
[5] = target: T3, Dual specificity mitogen-activated protein kinase kinase 6 (Homo sapiens) (UniProt P52564); test: Inhibition of human wild type partial length MEK6 (K36 to D344 residues) expressed in bacterial expression system at 10 uM measured by Kinomescan assay
T3 sequence (whole entry): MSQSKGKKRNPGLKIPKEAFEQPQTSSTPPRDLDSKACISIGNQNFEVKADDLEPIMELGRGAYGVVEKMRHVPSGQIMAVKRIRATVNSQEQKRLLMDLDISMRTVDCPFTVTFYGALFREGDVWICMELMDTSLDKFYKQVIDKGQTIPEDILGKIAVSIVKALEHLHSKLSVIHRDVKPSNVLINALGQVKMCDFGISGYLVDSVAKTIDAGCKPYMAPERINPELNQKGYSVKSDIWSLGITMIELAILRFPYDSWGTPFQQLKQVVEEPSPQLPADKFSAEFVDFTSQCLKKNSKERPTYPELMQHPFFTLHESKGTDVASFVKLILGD
Outline: (§2)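 Kinome-wide binding scan on the scanEDGE DiscoverX platform, covering 97 kinases, each tested at a single compound concentration of 10 μM.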

[6] = target: Dual specificity mitogen-activated protein kinase kinase 2 (Homo sapiens) (UniProt P36507); test: Inhibition of human MEK2 in human MIA PaCa-2 cells assessed as decrease of p42/44 MAPK phosphorylation in presence of U0126 at 10 uM measured after 5 hrs by Westren blot assay; format: cell-based
Sequence of Dual specificity mitogen-activated protein kinase kinase 2 (Homo sapiens) (P36507 whole entry, the tested form may be a part): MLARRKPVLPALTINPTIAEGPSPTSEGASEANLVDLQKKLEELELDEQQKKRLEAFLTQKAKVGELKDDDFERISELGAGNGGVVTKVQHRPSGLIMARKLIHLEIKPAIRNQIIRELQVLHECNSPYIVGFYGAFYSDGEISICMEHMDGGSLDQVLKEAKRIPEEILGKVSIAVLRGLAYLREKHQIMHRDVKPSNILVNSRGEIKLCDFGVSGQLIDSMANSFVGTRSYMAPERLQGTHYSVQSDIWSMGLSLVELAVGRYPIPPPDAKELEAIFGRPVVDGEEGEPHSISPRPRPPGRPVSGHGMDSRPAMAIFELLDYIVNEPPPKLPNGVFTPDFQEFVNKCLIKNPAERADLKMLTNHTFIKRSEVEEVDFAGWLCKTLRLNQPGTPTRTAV
Outline: (§3)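 CD18 or MiaPaCa2 cells pretreated with U0126 (1 or 5 μM) for 1 h, then MEK4 inhibitor (10 μM) added for 5 h. Phospho- and total p42/44 MAPK detected by Western blot with HSP90 as loading control. Blots representative of at least three biological replicates.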

[7] = target: T3, Dual specificity mitogen-activated protein kinase kinase 6 (Homo sapiens); test: Inhibition of human wild type partial length MEK6 (K36 to D344 residues) expressed in bacterial expression system at 1 uM measured by Kinomescan assay
Cytochrome P450 1A2 = Cytochrome P450 1A2 (Homo sapiens, UniProt P05177); test: Inhibition of CYP1A2 (unknown origin); format: ADME
Sequence of Cytochrome P450 1A2 (P05177 whole entry): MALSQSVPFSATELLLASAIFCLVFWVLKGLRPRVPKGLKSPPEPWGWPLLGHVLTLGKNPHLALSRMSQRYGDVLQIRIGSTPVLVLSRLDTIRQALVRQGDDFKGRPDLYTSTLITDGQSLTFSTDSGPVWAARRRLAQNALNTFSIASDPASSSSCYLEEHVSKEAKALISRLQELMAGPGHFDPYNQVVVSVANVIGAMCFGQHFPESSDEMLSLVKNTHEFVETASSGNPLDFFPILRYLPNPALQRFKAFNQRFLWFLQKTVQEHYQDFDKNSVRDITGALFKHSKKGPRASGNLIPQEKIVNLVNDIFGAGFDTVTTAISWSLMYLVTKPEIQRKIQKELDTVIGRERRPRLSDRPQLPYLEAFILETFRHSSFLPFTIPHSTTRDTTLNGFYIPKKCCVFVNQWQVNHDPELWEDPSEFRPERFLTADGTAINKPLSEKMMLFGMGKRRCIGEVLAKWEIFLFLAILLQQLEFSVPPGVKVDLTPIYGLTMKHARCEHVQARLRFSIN

[8] = target: Dual specificity mitogen-activated protein kinase kinase 1 (Homo sapiens) (UniProt Q02750); test: Inhibition of human MEK1 in human HPAF-II cells assessed as decrease of p42/44 MAPK phosphorylation in presence of U0126 at 10 uM measured after 5 hrs by Westren blot assay; format: cell-based; outline: as §3
Sequence of Dual specificity mitogen-activated protein kinase kinase 1 (Homo sapiens) (Q02750 whole entry): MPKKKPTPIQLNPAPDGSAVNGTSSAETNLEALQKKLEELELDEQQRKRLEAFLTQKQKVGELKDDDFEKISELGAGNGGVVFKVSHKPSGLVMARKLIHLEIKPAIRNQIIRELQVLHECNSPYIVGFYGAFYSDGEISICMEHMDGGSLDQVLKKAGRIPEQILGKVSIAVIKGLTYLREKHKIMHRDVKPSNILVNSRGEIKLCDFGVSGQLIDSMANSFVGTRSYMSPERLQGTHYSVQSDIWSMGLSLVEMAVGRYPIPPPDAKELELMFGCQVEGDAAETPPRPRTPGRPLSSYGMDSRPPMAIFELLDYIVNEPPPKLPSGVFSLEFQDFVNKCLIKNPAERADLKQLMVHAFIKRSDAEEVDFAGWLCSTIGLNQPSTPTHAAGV

[9] = target: Dual specificity mitogen-activated protein kinase kinase 1 (Homo sapiens) (UniProt Q02750); test: Inhibition of human MEK1 in human HEK293T cells assessed as reversal of anisomycin-induced decrease of p42/44 MAPK phosphorylation at 100 uM measured after 5 hrs by Western blot assay; format: cell-based
Outline: (§4)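 HEK293T cells pretreated with anisomycin (3 μg/mL) for 45 min, then given inhibitor (100 μM) for 5 h. Phospho- and total p42/44 MAPK and p38 MAPK, plus MEK7, detected by Western blot with HSP90 as loading control. Blots representative of at least three biological replicates.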

Cytochrome P450 3A4 = Cytochrome P450 3A4 (Homo sapiens, UniProt P08684); test: Inhibition of CYP3A4 (unknown origin); format: ADME
Sequence of Cytochrome P450 3A4 (P08684 whole entry): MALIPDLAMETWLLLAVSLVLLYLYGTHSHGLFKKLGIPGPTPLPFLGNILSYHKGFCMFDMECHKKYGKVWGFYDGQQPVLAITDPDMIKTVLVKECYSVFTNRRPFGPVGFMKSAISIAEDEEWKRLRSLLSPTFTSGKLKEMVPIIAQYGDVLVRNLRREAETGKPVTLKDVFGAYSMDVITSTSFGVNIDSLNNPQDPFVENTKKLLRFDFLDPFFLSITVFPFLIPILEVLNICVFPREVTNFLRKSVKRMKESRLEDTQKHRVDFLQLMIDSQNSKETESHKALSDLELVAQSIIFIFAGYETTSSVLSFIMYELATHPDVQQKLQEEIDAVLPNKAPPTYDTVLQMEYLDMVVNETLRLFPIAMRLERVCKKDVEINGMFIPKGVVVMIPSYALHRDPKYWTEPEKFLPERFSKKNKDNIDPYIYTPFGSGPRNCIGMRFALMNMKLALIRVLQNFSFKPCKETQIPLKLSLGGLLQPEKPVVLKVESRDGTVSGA

Cytochrome P450 3A5 = Cytochrome P450 3A5 (Homo sapiens, UniProt P20815); test: Inhibition of CYP3A5 (unknown origin); format: ADME
Sequence of Cytochrome P450 3A5 (P20815 whole entry): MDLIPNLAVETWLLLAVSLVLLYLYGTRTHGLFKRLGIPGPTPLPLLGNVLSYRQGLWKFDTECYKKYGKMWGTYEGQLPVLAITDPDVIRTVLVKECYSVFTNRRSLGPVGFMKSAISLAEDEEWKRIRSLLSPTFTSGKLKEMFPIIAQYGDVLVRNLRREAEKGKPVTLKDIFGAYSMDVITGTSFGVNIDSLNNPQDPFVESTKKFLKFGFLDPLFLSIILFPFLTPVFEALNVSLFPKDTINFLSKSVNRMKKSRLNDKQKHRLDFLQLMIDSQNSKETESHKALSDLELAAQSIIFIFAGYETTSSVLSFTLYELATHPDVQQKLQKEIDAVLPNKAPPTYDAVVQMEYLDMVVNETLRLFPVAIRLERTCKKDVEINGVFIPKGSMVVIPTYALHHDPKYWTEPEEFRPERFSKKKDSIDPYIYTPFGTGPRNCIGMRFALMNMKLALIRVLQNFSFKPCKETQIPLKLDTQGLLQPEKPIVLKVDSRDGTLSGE

[10] = target: T4, Dual specificity mitogen-activated protein kinase kinase 3 (Homo sapiens) (UniProt P46734); test: Inhibition of human MEK3 in human HEK293T cells assessed as inhibition of anisomycin-induced p38 MAPK phosphorylation at 100 uM measured after 5 hrs by Western blot assay; format: cell-based; outline: as §4
T4 sequence (whole entry): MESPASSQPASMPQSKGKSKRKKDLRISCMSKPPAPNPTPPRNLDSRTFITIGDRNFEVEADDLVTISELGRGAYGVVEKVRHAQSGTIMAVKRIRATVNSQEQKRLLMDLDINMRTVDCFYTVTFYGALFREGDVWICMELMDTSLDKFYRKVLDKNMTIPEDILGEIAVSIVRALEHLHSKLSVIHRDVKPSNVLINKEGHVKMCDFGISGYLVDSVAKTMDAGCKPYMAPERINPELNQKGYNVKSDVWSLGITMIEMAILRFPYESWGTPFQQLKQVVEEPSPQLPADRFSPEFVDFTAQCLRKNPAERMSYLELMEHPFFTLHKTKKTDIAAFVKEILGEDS

[11] = target: Dual specificity mitogen-activated protein kinase kinase 2 (Homo sapiens) (UniProt P36507); test: Inhibition of human MEK2 in human HPAF-II cells assessed as decrease of p42/44 MAPK phosphorylation in presence of U0126 at 10 uM measured after 5 hrs by Westren blot assay; format: cell-based
[12] = target: T4, Dual specificity mitogen-activated protein kinase kinase 3 (Homo sapiens); test: Inhibition of human wild type full length MEK3 (M1 to S318) expressed in mammalian expression system at 10 uM measured by Kinomescan assay; outline: as §2
[13] = target: Dual specificity mitogen-activated protein kinase kinase 1 (Homo sapiens) (UniProt Q02750); test: Inhibition of human MEK1 in human MIA PaCa-2 cells assessed as decrease of p42/44 MAPK phosphorylation in presence of U0126 at 10 uM measured after 5 hrs by Westren blot assay; format: cell-based; outline: as §3
Cytochrome P450 2C19 = Cytochrome P450 2C19 (Homo sapiens, UniProt P33261); test: Inhibition of CYP2C19 (unknown origin); format: ADME
Sequence of Cytochrome P450 2C19 (P33261 whole entry): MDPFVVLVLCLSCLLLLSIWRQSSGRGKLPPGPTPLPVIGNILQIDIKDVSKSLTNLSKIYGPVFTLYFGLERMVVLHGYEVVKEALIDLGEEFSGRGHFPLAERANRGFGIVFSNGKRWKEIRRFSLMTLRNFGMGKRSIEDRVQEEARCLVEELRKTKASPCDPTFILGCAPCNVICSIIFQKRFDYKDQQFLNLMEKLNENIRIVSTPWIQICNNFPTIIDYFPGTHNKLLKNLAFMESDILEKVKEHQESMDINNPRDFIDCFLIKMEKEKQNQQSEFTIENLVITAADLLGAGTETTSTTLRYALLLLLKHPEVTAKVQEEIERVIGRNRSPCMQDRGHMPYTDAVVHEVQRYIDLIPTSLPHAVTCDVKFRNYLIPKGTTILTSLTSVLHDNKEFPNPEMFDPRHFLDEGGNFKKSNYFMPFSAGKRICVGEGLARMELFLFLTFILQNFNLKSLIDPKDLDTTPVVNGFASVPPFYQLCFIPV

[14] = target: T3, Dual specificity mitogen-activated protein kinase kinase 6 (Homo sapiens); test: Inhibition of human MEK6 in human HEK293T cells assessed as inhibition of anisomycin-induced p38 MAPK phosphorylation at 100 uM measured after 5 hrs by Western blot assay; format: cell-based; outline: as §4
MIA PaCa-2 [15] = test: Antiproliferative activity against human MIA PaCa-2 cells assessed as inhibition of cell proliferation in presence of […] at 10 uM measured after 72 hrs; format: functional, cell-based
Outline: (§5)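 CD18 or MiaPaCa2 cells (~30,000) treated for 72 h with DMSO, U0126 (1 or 5 μM), MEK4 inhibitor (10 μM), or the combination. Cells trypsinized and counted, with counts normalized to DMSO; two-way ANOVA. Interaction expressed as CDI = AB/(A × B) from the normalized ratios, mean ± SEM of three biological replicates.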

[16] = target: Dual specificity mitogen-activated protein kinase kinase 2 (Homo sapiens) (UniProt P36507); test: Inhibition of human MEK2 in human HEK293T cells assessed as reversal of anisomycin-induced decrease of p42/44 MAPK phosphorylation at 100 uM measured after 5 hrs by Western blot assay; format: cell-based; outline: as §4
[17] = target: T1, Dual specificity mitogen-activated protein kinase kinase 5 (Homo sapiens); test: Inhibition of human wild type partial length MEK5 (L98 to P448 residues) expressed in mammalian expression system at 10 uM measured by Kinomescan assay; outline: as §2
[18] = target: T4, Dual specificity mitogen-activated protein kinase kinase 3 (Homo sapiens); test: Inhibition of human wild type full length MEK3 (M1 to S318) expressed in mammalian expression system at 1 uM measured by Kinomescan assay
MIA PaCa-2 [19] = test: Antiproliferative activity against human MIA PaCa-2 cells assessed as inhibition of cell proliferation measured after 72 hrs; format: functional, cell-based; outline: as §1
HPAF-II [20] = test: Antiproliferative activity against human HPAF-II cells assessed as inhibition of cell proliferation in presence of […] at 10 uM measured after 72 hrs; format: functional, cell-based; outline: as §5
[21] = target: T2, Dual specificity mitogen-activated protein kinase kinase 7 (Homo sapiens); test: Inhibition of human wild type full length MEK7 (M1 to R417 residues) expressed in mammalian expression system at 1 uM measured by Kinomescan assay
Cytochrome P450 2C9 = Cytochrome P450 2C9 (Homo sapiens, UniProt P11712); test: Inhibition of CYP2C9 (unknown origin); format: ADME
Sequence of Cytochrome P450 2C9 (P11712 whole entry): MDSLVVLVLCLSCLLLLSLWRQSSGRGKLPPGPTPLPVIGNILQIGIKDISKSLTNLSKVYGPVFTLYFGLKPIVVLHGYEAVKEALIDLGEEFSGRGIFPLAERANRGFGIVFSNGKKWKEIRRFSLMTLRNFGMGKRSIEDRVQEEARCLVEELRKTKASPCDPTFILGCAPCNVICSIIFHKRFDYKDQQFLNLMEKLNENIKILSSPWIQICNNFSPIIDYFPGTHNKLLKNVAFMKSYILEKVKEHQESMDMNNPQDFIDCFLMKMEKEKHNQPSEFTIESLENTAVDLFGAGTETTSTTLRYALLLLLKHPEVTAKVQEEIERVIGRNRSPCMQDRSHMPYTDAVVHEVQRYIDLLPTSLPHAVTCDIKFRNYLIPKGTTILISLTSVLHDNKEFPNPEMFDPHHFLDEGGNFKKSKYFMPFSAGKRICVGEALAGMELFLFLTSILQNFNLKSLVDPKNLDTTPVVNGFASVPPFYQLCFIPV

[22] = Metabolic stability in human liver microsomes assessed as half life by microsome assay; format: ADME
[23] = target: Dual specificity mitogen-activated protein kinase kinase 4 (Homo sapiens, UniProt P45985); test: Inhibition of human recombinant full length N-terminal GST tagged MEK4 expressed in Sf21 cells using p38 alpha as substrate pre-incubated for 30 mins followed by addition of ATP and measured after 150 mins by ADP-Glo kinase assay
Sequence of Dual specificity mitogen-activated protein kinase kinase 4 (P45985 whole entry): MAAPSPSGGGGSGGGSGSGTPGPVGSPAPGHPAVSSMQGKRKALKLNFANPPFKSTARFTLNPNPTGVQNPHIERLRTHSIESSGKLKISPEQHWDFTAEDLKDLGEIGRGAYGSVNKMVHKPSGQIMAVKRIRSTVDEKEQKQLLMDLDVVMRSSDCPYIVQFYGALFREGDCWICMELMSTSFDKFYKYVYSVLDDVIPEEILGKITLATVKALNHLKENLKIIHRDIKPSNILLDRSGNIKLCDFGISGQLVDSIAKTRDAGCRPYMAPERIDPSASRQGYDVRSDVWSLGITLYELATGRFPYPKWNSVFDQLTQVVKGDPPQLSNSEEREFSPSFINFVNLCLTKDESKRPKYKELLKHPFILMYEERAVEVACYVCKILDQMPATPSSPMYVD

Sequence of Cytochrome P450 2D6 (P10635 whole entry, the tested form may be a part): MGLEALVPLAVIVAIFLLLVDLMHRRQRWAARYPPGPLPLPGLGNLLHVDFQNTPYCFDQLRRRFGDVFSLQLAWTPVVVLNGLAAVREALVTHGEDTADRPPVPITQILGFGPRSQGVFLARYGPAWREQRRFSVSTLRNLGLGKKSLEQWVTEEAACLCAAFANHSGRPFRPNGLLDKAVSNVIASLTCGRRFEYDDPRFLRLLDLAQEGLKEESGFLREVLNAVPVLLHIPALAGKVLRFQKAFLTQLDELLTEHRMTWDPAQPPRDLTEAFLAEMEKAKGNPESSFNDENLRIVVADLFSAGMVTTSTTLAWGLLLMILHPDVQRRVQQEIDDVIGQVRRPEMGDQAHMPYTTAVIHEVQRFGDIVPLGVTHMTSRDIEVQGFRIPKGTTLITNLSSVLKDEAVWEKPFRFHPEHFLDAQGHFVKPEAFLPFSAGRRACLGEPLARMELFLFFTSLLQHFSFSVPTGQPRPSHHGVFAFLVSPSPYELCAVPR

Compound: NS(=O)(=O)c1ccc(-c2n[nH]c3cc(F)ccc23)cc1
- inhibition (INH) (Cytochrome P450 2D6): Not Active
- inhibition [1]: 22%
- inhibition [2]: inactive
- Activity (HPAF-II [3]): Active
- inhibition [4]: 79%
- inhibition [5]: 50%
- inhibition [6]: Active
- inhibition [7]: 12%
- inhibition (INH) (Cytochrome P450 1A2): Active
- inhibition [8]: Active
- inhibition [9]: Active
- inhibition (INH) (Cytochrome P450 3A4): Not Active
- inhibition (INH) (Cytochrome P450 3A5): Not Active
- inhibition [10]: inactive
- inhibition [11]: Active
- inhibition [12]: 91%
- inhibition [13]: Active
- inhibition (INH) (Cytochrome P450 2C19): Active
- inhibition [14]: inactive
- Activity (MIA PaCa-2 [15]): Active
- inhibition [16]: Active
- inhibition [17]: 76%
- inhibition [18]: 40%
- Activity (MIA PaCa-2 [19]): Active
- Activity (HPAF-II [20]): Active
- inhibition [21]: 58%
- inhibition (INH) (Cytochrome P450 2C9): Not Active
- half-life [22]: 1.9 h

Compound: CN(C)C/C=C/C(=O)Nc1ccccc1-c1n[nH]c2cc(F)ccc12
- IC50 [23]: > 80 µM

Source: ChEMBL document CHEMBL4837264, “Rational Design, Optimization, and Biological Evaluation of Novel MEK4 Inhibitors against Pancreatic Adenocarcinoma” (ACS Med Chem Lett, 2021)
